Screening results as filed in PubChem.
Diaph act CS = activates diaphorase or chemically reduces, flagging diaphorase assay artifacts; activation factor at 20 µM; actives 0.005% (n = 190,000); Diaphorase/resazurin coupled assay, resorufin fluorescence, 16 min; stronger effect = higher value; 1 = vehicle wells, 0 = NADH-free wells;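 active means diaphorase activity raised at least twofold by the compound at 20 µM; inactive means activation factor below 2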
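Material: bacterial diaphorase enzyme (C. kluyveri); amount: enzyme 0.07 U/mL final; reagent: NADH substrate 0.114 mM plus resazurin dye 0.1 mM, final; doses: single compound dose of 20 µM, 1% DMSO final; timing: 16 min enzyme reaction, ambient temperature; measured by: fluorescence of resorufin, 544 nm excitation, 590 nm emission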
PfGluPho inh = PfG6PD (Plasmodium falciparum) enzyme inhibition. PfGluPho enzyme, NADPH resazurin-diaphorase fluorescence. inhibition, % at 20 µM. actives 0.78% (n = 350,000). AID 504690;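 active means inhibition reaching at least a set limit at 20 µM in the primary screen, cut at about 59% in these data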
HKDC1 inhibitor = HKDC1 (human) hexokinase inhibition. Q2TB90. recombinant HKDC1, G6PDH/diaphorase resazurin coupled fluorescence. inhibition, % at 20 µM. actives 0.16% (n = 340,000). AID 493160;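 active means inhibition above about 35% when tested at 20 µM, limit read from the data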
Target sequence (Q2TB90 whole entry, looked up): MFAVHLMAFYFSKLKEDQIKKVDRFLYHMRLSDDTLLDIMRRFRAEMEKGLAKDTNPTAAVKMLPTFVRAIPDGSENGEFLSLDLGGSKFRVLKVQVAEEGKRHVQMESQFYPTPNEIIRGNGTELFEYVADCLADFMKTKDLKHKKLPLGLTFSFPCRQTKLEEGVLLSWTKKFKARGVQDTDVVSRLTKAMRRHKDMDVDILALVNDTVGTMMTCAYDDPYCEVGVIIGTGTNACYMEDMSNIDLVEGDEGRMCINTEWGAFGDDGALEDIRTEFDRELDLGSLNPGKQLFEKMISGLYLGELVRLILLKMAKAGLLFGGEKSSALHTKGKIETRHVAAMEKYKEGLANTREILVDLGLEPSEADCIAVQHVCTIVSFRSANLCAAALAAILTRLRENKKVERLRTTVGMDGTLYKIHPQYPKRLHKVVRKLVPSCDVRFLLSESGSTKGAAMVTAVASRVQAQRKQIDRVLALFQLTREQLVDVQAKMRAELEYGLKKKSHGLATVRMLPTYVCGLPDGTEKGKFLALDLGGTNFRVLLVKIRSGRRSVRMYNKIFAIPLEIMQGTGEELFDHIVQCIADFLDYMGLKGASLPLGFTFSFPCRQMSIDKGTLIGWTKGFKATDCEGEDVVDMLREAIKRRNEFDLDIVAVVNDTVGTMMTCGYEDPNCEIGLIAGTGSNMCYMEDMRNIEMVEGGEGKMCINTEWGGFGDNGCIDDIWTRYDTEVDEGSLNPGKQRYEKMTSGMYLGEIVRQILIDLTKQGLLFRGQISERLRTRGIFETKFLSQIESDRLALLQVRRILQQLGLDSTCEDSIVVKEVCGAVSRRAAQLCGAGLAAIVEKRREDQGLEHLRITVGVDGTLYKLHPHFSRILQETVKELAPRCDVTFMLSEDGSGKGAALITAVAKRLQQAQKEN
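Incubation: 90 min at room temperature in dark / Material: recombinant HKDC1 (HK5) hexokinase enzyme, produced in-house / Quantity: enzyme 5 µg/mL final / Compound: one dose of 20 µM, 1% DMSO / Reagent: glucose and ATP substrates / Buffer or medium: Tris pH 8.0 buffer with MgCl2, Tween-20, BSA, BME / Technique: resorufin fluorescence at 613 nm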
Diaph inh CS = inhibits diaphorase or chemically oxidizes, flagging diaphorase assay artifacts; diaphorase resazurin-to-resorufin fluorescence, NADH, 16 min; bacterial (C. kluyveri) enzyme, not human; inhibition, % at 20 µM; actives 0.69% (n = 190,000); AID 1217;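 active means primary screen inhibition at 20 µM above a set limit, cut at about 50% in these data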
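System: Bacterial diaphorase enzyme (C. kluyveri) | Incubation: 16-min room-temperature incubation before reading | Benchmarks: No-NADH positive control and DMSO neutral control | Measured by: Resorufin fluorescence 544/590 nm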
G6PDH counter = counter-screen for G6PDH assay hits: L. mesenteroides G6PDH inhibition. Purified L. mesenteroides G6PDH, diaphorase/resazurin coupled fluorescence, 45 min. actives 0.12% (n = 200,000). inhibition, % at 5 µM; in the data active means inhibition above about 50%
PfGluPho conf = confirmation of Plasmodium falciparum G6PD inhibitors; inhibition, % at 20 µM; recombinant PfGluPho, NADPH-diaphorase-resazurin fluorescence; shares compounds with PfGluPho inh; actives 34% (n = 2,400);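 active means inhibition of at least 50% at 20 µM in any single replicate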
Diaph ctr 10uM = counter-screen for P. falciparum G6PD inhibitors: diaphorase inhibitors, oxidizers; shares compounds with PfGluPho inh; diaphorase-coupled resazurin reduction, fluorescence, NADPH 10 uM; inhibition, % at 20 µM; actives 39% (n = 820); AID 504862;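 active means average inhibition reaching 50% or more with the compound at 20 µM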;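 further: resorufin red fluorescence formed as diaphorase reduces resazurin using NADPH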
Diaphorase 30uM = inhibits diaphorase or oxidizes, flagging false PfG6PD hits. shares compounds with PfGluPho inh. Diaphorase/resazurin coupled assay, resorufin fluorescence, 30 uM NADPH. inhibition, % at 20 µM. actives 29% (n = 820). AID 504863;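 active means inhibition averaging 50% or more, tested at 20 µM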
Numbers stand for hits; n = inactive; x = no result given. In the library only some 1.2% were active in any assay of this set; here they are far more common.

SMILES	Diaph act CS	PfGluPho inh	HKDC1 inhibitor	Diaph inh CS	G6PDH counter	PfGluPho conf	others
FC(F)(F)c1cccc(-c2nc3nc(Cl)c(Cl)nc3[nH]2)c1	x	102.1	n	x	x	76.4	Diaph ctr 10uM=76.7;Diaphorase 30uM=57.0
C(=N\Nc1nc2ccccc2[nH]1)/c1ccc2ncccc2c1	x	n	n	x	x	x
COc1ccc(OC)c(C2CC(=O)N3CN(c4ccc(C)c(Cl)c4)CSC3=C2C#N)c1 (stereo unspecified)	n	78	n	n	n	n
CN1c2cccc3cccc(c23)N(C)C1c1cccs1	n	n	n	n	n	x
CSC(=S)N/N=C(\C)c1ccc(Br)cc1	n	n	n	n	n	x
O=C(Nc1ccc(-n2cnnn2)cc1)c1cc(S(=O)(=O)N2CCCC2)ccc1Cl	x	n	n	x	x	x
Cc1ccc(SCc2c(C(=O)N/N=C/c3cccs3)nnn2-c2nonc2N)cc1	x	n	x	x	x	x
CN(C(=S)Nc1ccc(SC(F)F)cc1)c1ccc(O)cc1	n	70	n	n	n	n
COc1cccc(OC)c1C(=O)Nc1cccnc1	n	n	n	n	n	x
N#CC1=C2SCN(c3ccccc3)CN2C(=O)CC1c1ccccc1Cl (stereo unspecified)	n	74.5	n	n	n	n
CSc1nc(=S)cc(C)[nH]1	x	70	n	x	x	n
CC(N=Cc1ccccc1O)c1ccccc1 (stereo unspecified)	n	n	n	n	n	x
N#CC1=C2SCC(O)(c3ccccc3)N2C(=O)CC1c1cccs1 (stereo unspecified)	n	n	n	n	n	x
Cc1cc(O)c(C(C)C)cc1N=Cc1ccccc1O	x	103	n	x	x	n
Cc1ccc(NC(=O)c2cc(N3C(=O)C=CC3=O)ccc2Cl)cc1C	n	77	n	n	n	81	Diaph ctr 10uM=n;Diaphorase 30uM=n
COc1ccc(NC(=O)N(C)C[C@H]2Oc3ccc(NC(=O)Cc4ccccc4)cc3CC(=O)N([C@H](C)CO)C[C@H]2C)cc1	x	n	n	x	x	x
COC(=O)C1=C(C)N(Cc2ccccc2)C(=NCCN2CCOCC2)N[C@H]1CCc1ccccc1	x	n	n	x	x	x
O=C(O)c1cccc(N2C(=O)C=CC2=O)c1	x	76	x	x	x	76	Diaph ctr 10uM=n;Diaphorase 30uM=n
CN(C(=S)Nc1ccc(Oc2ccccc2)cc1)c1ccc(O)cc1	n	78	n	n	n	n
COc1c(C)cccc1C(=O)Nc1ccc(N2CCOCC2)c(Cl)c1	n	68	n	n	n	n
CCN(C(=O)COc1cc(OC)ccc1C(C)=O)C1CCS(=O)(=O)C1 (stereo unspecified)	x	n	n	x	x	x
Cn1c2ccccc2c(=O)c2cc(C#CC3(O)CCCCC3)ccc21	x	62.0	n	x	x	n
CCCN1C2CCCC1CC(NC(=O)c1cc(OC)cc(OC)c1)C2 (stereo unspecified)	x	n	n	x	x	x
O=C(NCc1ccccc1)N1CCC(Cc2ccccc2)CC1	x	n	n	x	x	x
COc1cccc(C(O)c2cnc(C(C)C)n2C)c1 (stereo unspecified)	x	n	n	x	x	x
SMILES	Diaph act CS	PfGluPho inh	HKDC1 inhibitor	Diaph inh CS	G6PDH counter	PfGluPho conf	others
C[C@H](NC(=O)c1cc2c(cn1)[nH]c1ccccc12)C(=O)O	x	97.7	n	x	x	62.2	Diaph ctr 10uM=n;Diaphorase 30uM=n
Cc1c(/C=N/O)c2ccccn2c1C(=O)c1ccc(F)cc1	x	76.4	n	x	x	n
NNC(=O)CSc1cccc2cccnc12	n	n	n	n	n	x
O=C1C=C(c2ccc3[nH]ccc3c2)CCC1	x	n	n	x	x	x
COc1ccccc1N1CCN(/N=C/c2cc(OC)c(O)c(OC)c2)CC1	n	75.8	n	n	n	n
CN(C)c1cccc2c1c(NC(=O)c1ccc(Cl)cc1)nn2C	x	103	n	x	x	73	Diaph ctr 10uM=n;Diaphorase 30uM=52
C=CCn1c(C)c(C(C)=O)c(N2CCN(c3ccccc3)CC2)nc1=S	n	n	n	n	n	x
O=C(c1ccc2c(c1)N(Cc1ccccc1F)C(=O)c1ccccc1S2)N1CCOCC1	x	69.1	n	x	x	n
O=[N+]([O-])c1ccc(Nc2ccccc2O)c([N+](=O)[O-])c1	x	66	x	x	x	n
COCCN(C(=O)Cc1cccs1)C(C(=O)NC1CCCC1)c1cc(OC)c(OC)c(OC)c1 (stereo unspecified)	n	n	n	n	n	x
CN1CCC(=C2c3ccccc3C(O)c3ccccc32)CC1 (stereo unspecified)	x	n	n	x	x	x
COc1cc(-n2nnnc2SC)c(OC)cc1Cl	n	n	n	n	n	x
CCN(C[C@H]1N[C@@](Cc2ccccc2)(C(=O)OC)[C@H]2C(=O)N(Cc3ccccc3)C(=O)[C@@H]12)S(=O)(=O)c1ccc(C(C)(C)C)cc1	x	n	n	x	x	x
COc1ccccc1C(=O)NCCC(=O)N(C)Cc1ccc(C)o1	x	n	n	x	x	x
CC(C)(C)c1cc[n+](C2=C([O-])c3ccccc3C(=O)/C2=N\S(=O)(=O)c2cccs2)cc1	x	n	n	x	x	x
COc1ccc(CCC(=O)OCC(=O)NCc2ccc(OC)c(OC)c2)cc1OC	x	n	n	x	x	x
CCOc1ccccc1N(CC(=O)N/N=C/c1cc(Br)ccc1OC)S(C)(=O)=O	n	117.9	n	n	n	72.4	Diaph ctr 10uM=70.5;Diaphorase 30uM=55.9
COc1cc(C(=O)ON=C2C=C(C)C(=O)C(C)=C2)cc(OC)c1OC	n	80	n	n	n	64	Diaph ctr 10uM=n;Diaphorase 30uM=n
N#CC1=C2SCN(c3ccccc3)CN2C(=O)CC1c1c(Cl)cccc1Cl (stereo unspecified)	n	85.5	n	50.9	n	n
C=CCSc1nnc(NC(=O)c2ccc3c(c2)OCCO3)s1	x	99	x	x	x	n
Cc1ccc(/C=N/NC(=O)CCCOc2ccc(Cl)cc2Cl)cc1	n	67.2	n	n	n	n
Cc1noc(C)c1COC(=O)Cc1ccc(Cl)c(Cl)c1	n	69.2	n	n	n	n
Clc1ccc2nc(-c3ccccc3)c(Cc3ccccc3)n2c1	x	n	x	x	x	x
O=C(CCCOc1ccc(Cl)cc1Cl)N/N=C/c1ccccc1	n	119.3	n	n	n	85.8	Diaph ctr 10uM=87.7;Diaphorase 30uM=71.1
O=C(O)/C=C\c1cc2c(cc1[N+](=O)[O-])OCO2	x	n	n	x	x	x
CCC1(c2ccccc2)NC(=O)N(CC(=O)N(C)CC(=O)Nc2ccc(F)c(F)c2F)C1=O (stereo unspecified)	x	n	n	x	x	x
CN(C(=S)Nc1cccnc1)c1ccc(O)cc1	n	67	n	n	n	n
N#CC1=C2SCN(c3ccccc3)CN2C(=O)CC1c1cccs1 (stereo unspecified)	n	70.7	n	n	n	n
